# Laboratory results: ChEMBL document CHEMBL5390324, “Synthesis of 9-Cinnamyl-9H-purine Derivatives as Novel TLR4/MyD88/NF-κB Pathway Inhibitors for Anti-inflammatory Effects” (ACS Med Chem Lett, 2023)
# pIC50: −log10 of the molar value. The source made the active and inactive calls. The rule behind the calls is not given here.
# Assays:
# [1] = test system: RAW264.7; assay: Antiinflammatory activity in mouse RAW264.7 cells assessed as inhibition of LPS-stimulated nitric oxide production at 20 uM preincubated for 2 hrs followed by LPS stimulation for 24 hrs by Griess reagent based assay relative to control; type: functional; settings: time 26 hrs
# Method in brief: (§1)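 RAW264.7 cells pretreated 2 h with compound, then LPS (500 ng/mL) 24 h. Nitrite in culture supernatant measured with Griess reagent (1% sulfanilamide in 5% H3PO4, 0.1% N-(1-naphthyl)ethylenediamine dihydrochloride). Inhibition % as mean ± SEM of triplicates; negative values denote enhancement of NO.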
# [2] = test system: RAW264.7; assay: Cytotoxicity against mouse RAW264.7 cells at 3 to 30 uM by MTS assay; type: toxicity, cell-based; settings: raw264.7, 30 µM, dose 3-30 µM
# Method in brief: (§2)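 MTS viability assay in RAW264.7 and 293T cells at 3, 10 and 30 μM.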
# [3] = test system: RAW264.7; assay: Antiinflammatory activity in mouse RAW264.7 cells assessed as inhibition of LPS-stimulated nitric oxide production at 10 uM preincubated for 2 hrs followed by LPS stimulation for 24 hrs by Griess reagent based assay relative to control; type: functional; settings: time 26 hrs; method in brief: as §1
# [4] = test system: HEK-293T; assay: Cytotoxicity against HEK293T cells at 3 to 30 uM by MTS assay; type: toxicity, cell-based; settings: human, dose 3-30 µM; method in brief: as §2
# [5] = test system: RAW264.7; assay: Antiinflammatory activity in mouse RAW264.7 cells assessed as inhibition of LPS-stimulated nitric oxide production preincubated for 2 hrs followed by LPS stimulation for 24 hrs by Griess reagent based assay; type: functional, cell-based; settings: for inhibition: time 26.0 hrs; method in brief: as §1
# [6] = target: TLR4-MyD88 (Mus musculus) (UniProt Q9QUK6+P22366); assay: Inhibition of TLR4-MyD88 interaction in mouse RAW264.7 cells at 30 uM preincubated for 2 hrs followed by LPS stimulation for 24 hrs by co-immunoprecipitation analysis; type: cell-based; settings: time 26.0 hrs
# Method in brief: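 RAW264.7 cells treated with compound at 30 μM for 2 h, then LPS (500 ng/mL) for 24 h. Lysates immunoprecipitated with MyD88- or TLR4-specific antibodies on protein A/G agarose beads; immunocomplexes probed by Western blot for TLR4 or MyD88.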
# [7] = test system: RAW264.7; assay: Antiinflammatory activity in LPS-stimulated mouse RAW264.7 cells assessed as reduction in COX-2 level at 10 to 30 uM preincubated for 2 hrs followed by LPS stimulation for 20 hrs by Western blot analysis; type: functional, cell-based; settings: dose 10-30 µM, time 22.0 hrs
# Method in brief: (§3)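 RAW264.7 cells pretreated 2 h with compound, then LPS (200 ng/mL) for 20 h. iNOS and COX-2 protein assessed by Western blot.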
# [8] = test system: RAW264.7; assay: Antiinflammatory activity in LPS-stimulated mouse RAW264.7 cells assessed as reduction in iNOS level at 10 to 30 uM preincubated for 2 hrs followed by LPS stimulation for 20 hrs by Western blot analysis; type: functional, cell-based; settings: dose 10-30 µM, time 22.0 hrs; method in brief: as §3
# [9] = species: Mus musculus; assay: Antiinflammatory activity in DNCB-stimulated atopic dermatitis BALB/c mouse model assessed as reduction in skin lesion at 0.5 % pretreated for 30 mins followed by DNCB re-treatment measured after 3 hrs; type: functional, organism-based; settings: time 3.5 hrs
# Method in brief: (§4)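 DNCB-induced atopic dermatitis model in mouse ears, lesions peaking day 7 after sensitization; test agent applied at 0.5%. Ear thickness measured daily with a digimatic micrometer; ear lesions photographed. Ear specimens H&E-stained and examined microscopically for epidermal and dermal thickness and inflammatory cell infiltration. Mean ± SEM.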
# [10] = species: Mus musculus; assay: Antiinflammatory activity in DNCB-stimulated atopic dermatitis BALB/c mouse model assessed as reduction in ear swelling at 0.5 % pretreated for 30 mins followed by DNCB re-treatment measured after 3 hrs; type: functional, organism-based; settings: time 3.5 hrs; method in brief: as §4
# [11] = species: Mus musculus; assay: Antiinflammatory activity in DNCB-stimulated atopic dermatitis BALB/c mouse model assessed as reduction in dermal thickness of ear at 0.5 % pretreated for 30 mins followed by DNCB re-treatment measured after 3 hrs by H and E staining based microscopic analysis; type: functional, organism-based; settings: time 3.5 hrs; method in brief: as §4
# [12] = test system: HEK-293T; assay: Antiinflammatory activity in HEK293T cells transfected with NF-kappaB (unknown origin) assessed as inhibition in NF-kB transcription at 3 to 30 uM preincubated for 2 hrs followed by PMA stimulation for 24 hrs by SEAP reporter gene based Quanti-blue assay; type: functional, cell-based; settings: Homo sapiens, dose 3-30 µM, time 26.0 hrs
# Method in brief: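 293T cells on poly-D-lysine-coated wells transfected overnight with pNF-κB-SEAP. Treated with compound for 2 h, then PMA (50 ng/mL) for 24 h. Bay 11-7082 (20 μM) served as NF-κB inhibitor control. SEAP activity read with QUANTI-Blue. Mean ± SEM.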
# [13] = test system: RAW264.7; assay: Antiinflammatory activity in LPS-stimulated mouse RAW264.7 cells assessed as inhibition in IL-6 level at 3 to 30 uM preincubated for 2 hrs followed by LPS stimulation for 24 hrs by ELISA; type: functional, cell-based; settings: dose 3-30 µM, time 26.0 hrs
# Method in brief: (§5)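 RAW264.7 macrophages pretreated 2 h with compound, or Bay11-7082 as positive control, then LPS (500 ng/mL) for 24 h. IL-6, IL-1β and TNF-α in supernatants quantified by ELISA. Mean ± SEM.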
# [14] = test system: RAW264.7; assay: Antiinflammatory activity in LPS-stimulated mouse RAW264.7 cells assessed as inhibition in TNF-alpha level at 3 to 30 uM preincubated for 2 hrs followed by LPS stimulation for 24 hrs by ELISA; type: functional, cell-based; settings: dose 3-30 µM, time 26.0 hrs; method in brief: as §5
# [15] = species: Mus musculus; assay: Antiinflammatory activity in DNCB-stimulated atopic dermatitis BALB/c mouse model assessed as reduction in epidermal thickness of ear at 0.5 % pretreated for 30 mins followed by DNCB re-treatment measured after 3 hrs by H and E staining based microscopic analysis; type: functional, organism-based; settings: time 3.5 hrs; method in brief: as §4
# [16] = species: Mus musculus; assay: Antiinflammatory activity in DNCB-stimulated atopic dermatitis BALB/c mouse model assessed as reduction in infiltration of inflammatory cells of ear at 0.5 % pretreated for 30 mins followed by DNCB re-treatment measured after 3 hrs by H and E staining based microscopic analysis; type: functional, organism-based; settings: time 3.5 hrs; method in brief: as §4
# [17] = test system: RAW264.7; assay: Antiinflammatory activity in mouse RAW264.7 cells assessed as inhibition of NF-kappaB translocation from cytosol to nucleus at 30 uM preincubated for 2 hrs followed by LPS stimulation for 2 hrs by immunofluorescence staining analysis; type: functional, cell-based; settings: time 4.0 hrs
# Method in brief: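 RAW264.7 cells in glass chamber wells overnight, treated 2 h with compound (30 μM) or Bay (20 μM), then LPS for 2 h. Immunostained for NF-κB p65 with Alexa Fluor 488 secondary; nuclei counterstained with DAPI in antifade medium; fluorescence imaging.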
# [18] = test system: RAW264.7; assay: Antiinflammatory activity in LPS-stimulated mouse RAW264.7 cells assessed as inhibition in IL-1beta level at 3 to 30 uM preincubated for 2 hrs followed by LPS stimulation for 24 hrs by ELISA; type: functional, cell-based; settings: dose 3-30 µM, time 26.0 hrs; method in brief: as §5
# [19] = test system: RAW264.7; assay: Antiinflammatory activity in mouse RAW264.7 cells assessed as inhibition of nitric oxide production incubated for 2 hrs by Griess reagent based assay; type: functional, cell-based; method in brief: as §1
# Sequence of TLR4-MyD88 (Mus musculus) (P22366 whole entry, looked up): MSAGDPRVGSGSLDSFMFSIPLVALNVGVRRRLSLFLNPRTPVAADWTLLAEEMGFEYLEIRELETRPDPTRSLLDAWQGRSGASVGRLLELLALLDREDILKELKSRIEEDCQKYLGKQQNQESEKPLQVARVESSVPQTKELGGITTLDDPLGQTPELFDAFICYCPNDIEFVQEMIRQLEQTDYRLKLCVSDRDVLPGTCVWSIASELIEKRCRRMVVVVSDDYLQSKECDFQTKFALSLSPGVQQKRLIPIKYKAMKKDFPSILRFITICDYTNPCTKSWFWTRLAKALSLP
# Sequence of TLR4-MyD88 (Mus musculus) (Q9QUK6 whole entry, looked up): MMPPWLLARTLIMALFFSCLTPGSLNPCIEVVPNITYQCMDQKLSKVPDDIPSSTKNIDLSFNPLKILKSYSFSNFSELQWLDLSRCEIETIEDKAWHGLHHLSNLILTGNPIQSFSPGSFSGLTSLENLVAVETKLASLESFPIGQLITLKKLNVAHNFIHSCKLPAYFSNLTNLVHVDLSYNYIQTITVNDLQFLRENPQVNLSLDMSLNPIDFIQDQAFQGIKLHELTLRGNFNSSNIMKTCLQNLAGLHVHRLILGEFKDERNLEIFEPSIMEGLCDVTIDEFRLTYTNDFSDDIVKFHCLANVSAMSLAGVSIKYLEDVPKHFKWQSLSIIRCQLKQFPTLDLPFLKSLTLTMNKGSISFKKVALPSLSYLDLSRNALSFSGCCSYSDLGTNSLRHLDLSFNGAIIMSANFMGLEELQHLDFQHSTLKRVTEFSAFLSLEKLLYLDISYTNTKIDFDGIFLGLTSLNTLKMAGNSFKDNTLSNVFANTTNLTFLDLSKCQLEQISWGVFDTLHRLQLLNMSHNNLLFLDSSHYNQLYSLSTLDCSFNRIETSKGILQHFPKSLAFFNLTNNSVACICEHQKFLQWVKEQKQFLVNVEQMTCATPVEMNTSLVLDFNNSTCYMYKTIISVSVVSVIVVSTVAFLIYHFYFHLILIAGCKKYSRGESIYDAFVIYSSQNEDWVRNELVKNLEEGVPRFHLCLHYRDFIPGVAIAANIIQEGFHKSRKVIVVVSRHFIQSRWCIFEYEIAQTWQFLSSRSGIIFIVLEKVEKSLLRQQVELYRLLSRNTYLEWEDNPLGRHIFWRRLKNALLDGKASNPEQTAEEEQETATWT
SMILES,inhibition at 20 µM [1],inhibition at 10 µM [3],other results
Oc1ccc(/C=C/c2cc(O)cc(O)c2)cc1 [RESVERATROL],38.6%,26.6%,Activity [2]: Non-Toxic; Activity [4]: Non-Toxic; pIC50 [5]: 4.58
CNc1nc(Cl)nc2c1ncn2CC1CC1c1ccc(F)cc1 (stereo not given),11.9%,11.2%,
CNc1ncnc2c1ncn2C/C=C/c1ccccc1,33.4%,19.3%,
CNc1nc(Cl)nc2c1ncn2C/C=C/c1ccc(C)cc1,34.6%,28.4%,
Clc1ncnc2c1ncn2C/C=C/c1ccccc1,14.8%,15.1%,
Fc1ccc(/C=C/Cn2cnc3c(Cl)ncnc32)cc1,30.2%,11.6%,
CNc1nc(Cl)nc2c1ncn2C/C=C/c1ccc(F)cc1,36.5%,28.2%,
CNc1nc(Cl)nc2c1ncn2C/C=C/c1ccccc1,34.7%,26.8%,
ONc1nc(Cl)nc2c1ncn2C/C=C/c1ccccc1,51.2%,57.4%,
Cc1ccc(/C=C/Cn2cnc3c(Cl)ncnc32)cc1,12.1%,13.5%,
Cc1ccc(/C=C/Cn2cnc3c(Cl)nc(Cl)nc32)cc1,60.4%,31.9%,inhibition [6]: Active; Activity [7]: Active; Activity [8]: Active; Activity [9]: Active; Activity [2]: Non-Toxic; Activity [10]: Active; Activity [11]: Active; inhibition [12]: Active; Activity [4]: Non-Toxic; pIC50 [5]: 5.19; inhibition [13]: Active; inhibition [14]: Active; Activity [15]: Active; Activity [16]: Active; inhibition [17]: Active; inhibition [18]: Active
Clc1nc(Cl)c2ncn(C/C=C/c3ccccc3)c2n1,34.7%,22.2%,
Nc1ncnc2c1ncn2C/C=C/c1ccccc1,-13.3%,-3.38%,inhibition [19]: inactive; inhibition [5]: inactive
Fc1ccc(C2CC2Cn2cnc3c(Cl)nc(Cl)nc32)cc1 (stereo not given),17.1%,4.11%,
Nc1nc(Cl)nc2c1ncn2C/C=C/c1ccc(F)cc1,24.1%,13.9%,
Cc1ccc(/C=C/Cn2cnc3c(NO)nc(Cl)nc32)cc1,40.9%,36.8%,
Fc1ccc(/C=C/Cn2cnc3c(Cl)nc(Cl)nc32)cc1,40.5%,29.3%,
CNc1ncnc2c1ncn2C/C=C/c1ccc(F)cc1,2.9%,0.97%,
Cc1ccc(/C=C/Cn2cnc3c(N)nc(Cl)nc32)cc1,11.2%,11.9%,
Nc1ncnc2c1ncn2C/C=C/c1ccc(F)cc1,-19.3%,-17.1%,inhibition [19]: inactive; inhibition [5]: inactive
Nc1nc(Cl)nc2c1ncn2CC1CC1c1ccc(F)cc1 (stereo not given),1.56%,-6.22%,inhibition [19]: inactive; inhibition [5]: inactive
ONc1nc(Cl)nc2c1ncn2C/C=C/c1ccc(F)cc1,17.6%,4.59%,
CNc1ncnc2c1ncn2C/C=C/c1ccc(C)cc1,-15.7%,-7%,inhibition [19]: inactive; inhibition [5]: inactive
Cc1ccc(/C=C/Cn2cnc3c(Cl)nc(F)nc32)cc1,60.5%,31.1%,
Cc1ccc(/C=C/Cn2cnc3c(F)nc(F)nc32)cc1,12.1%,5.88%,
Nc1nc(Cl)nc2c1ncn2C/C=C/c1ccccc1,2.46%,-5.27%,inhibition [19]: inactive; inhibition [5]: inactive
Cc1ccc(/C=C/Cn2cnc3c(N)ncnc32)cc1,-7.73%,0.48%,inhibition [19]: inactive; inhibition [5]: inactive
